Measurements published in ChEMBL document CHEMBL3102796.

Legend:
[1] = target: T1, Neuraminidase (Influenza A virus, UniProt B4URF0); assay: Inhibition of Influenza A virus A/California/07/2009 (H1N1) neuraminidase using MUNANA as substrate preincubated for 30 mins measured after 2 hrs
[2] = target: T1, Neuraminidase; assay: Inhibition of Influenza A virus A/Hong Kong/8/1968 (H3N2) neuraminidase using MUNANA as substrate preincubated for 30 mins measured after 2 hrs
[3] = test system: Influenza A virus; assay: Antiviral activity against Influenza A virus A/California/07/2009 (H1N1) infected in MDCK cells assessed as reduction in virus plaque formation after 5 days; type: functional, organism-based; conditions: 120 h
Method in brief: (§1)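 MDCK cells were seeded at 1×10^6 per well and inoculated with virus at confluence. Serial ten-fold dilutions of inhibitor were added in an overlay of serum-free DMEM with 0.6% agarose and 1 µg/mL TPCK-treated trypsin. The overlay was removed after 5 days, and cells were fixed with 70% ethanol and stained with 0.2% crystal violet.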

[4] = test system: Influenza A virus; assay: Antiviral activity against Influenza A virus A/Hong Kong/8/1968 (H3N2) infected in MDCK cells assessed as reduction in virus plaque formation after 5 days; type: functional, organism-based; conditions: 120 h; method in brief: as §1
[5] = target: T1, Neuraminidase; assay: Inhibition of Influenza A virus H3N2 neuraminidase using MUNANA as substrate preincubated for 30 mins measured after 2 hrs
[6] = target: T1, Neuraminidase; assay: Inhibition of Influenza A virus H5N1 neuraminidase using MUNANA as substrate preincubated for 30 mins measured after 2 hrs

T1 sequence (B4URF0 whole entry): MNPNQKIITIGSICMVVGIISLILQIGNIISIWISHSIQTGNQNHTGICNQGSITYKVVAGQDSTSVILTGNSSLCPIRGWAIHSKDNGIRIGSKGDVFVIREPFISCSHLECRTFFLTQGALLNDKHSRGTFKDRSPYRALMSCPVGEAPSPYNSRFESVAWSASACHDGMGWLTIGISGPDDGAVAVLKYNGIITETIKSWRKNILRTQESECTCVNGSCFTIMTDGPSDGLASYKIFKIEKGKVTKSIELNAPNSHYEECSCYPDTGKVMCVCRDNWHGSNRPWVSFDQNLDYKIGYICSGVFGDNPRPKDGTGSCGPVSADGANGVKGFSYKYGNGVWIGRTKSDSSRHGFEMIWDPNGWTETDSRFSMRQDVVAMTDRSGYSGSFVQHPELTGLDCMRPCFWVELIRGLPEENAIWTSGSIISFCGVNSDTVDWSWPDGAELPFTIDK

Structure (SMILES)	IC50 [1]	IC50 [2]	IC50 [3]	IC50 [4]	IC50 [5]	IC50 [6]
CC(=O)N[C@H]1[C@H]([C@H](O)[C@H](O)CO)OC(SCCCCCCS)(C(=O)O)C[C@@H]1N (stereo not given in full)	56 µM	64 µM	> 100 µM	10 µM	178 µM	127 µM
CC(=O)N[C@H]1[C@H]([C@H](O)[C@H](O)CO)OC(SCCCCCCSC2(C(=O)O)C[C@H](N)[C@@H](NC(C)=O)[C@H]([C@H](O)[C@H](O)CO)O2)(C(=O)O)C[C@@H]1N (stereo not given in full)	9.9 µM	11.6 µM	100 µM	1 µM	32 µM	20 µM
CC(=O)N[C@H]1[C@H]([C@H](O)[C@H](O)CO)OC(SCCCCCCCCCCCCSC2(C(=O)O)C[C@H](N)[C@@H](NC(C)=O)[C@H]([C@H](O)[C@H](O)CO)O2)(C(=O)O)C[C@@H]1N (stereo not given in full)	11 µM	15 µM	100 µM	1 µM	40 µM	31 µM
CC(=O)N[C@H]1[C@H]([C@H](O)[C@H](O)CO)OC(SCCOCCOCCOCCSC2(C(=O)O)C[C@H](N)[C@@H](NC(C)=O)[C@H]([C@H](O)[C@H](O)CO)O2)(C(=O)O)C[C@@H]1N (stereo not given in full)	9.8 µM	11 µM	100 µM	1 µM	39 µM	28 µM
CC(=O)N[C@H]1[C@H]([C@H](O)[C@H](O)CO)OC(SCCOCCOCCOCCOCCSC2(C(=O)O)C[C@H](N)[C@@H](NC(C)=O)[C@H]([C@H](O)[C@H](O)CO)O2)(C(=O)O)C[C@@H]1N (stereo not given in full)	36 µM	21 µM	100 µM	1 µM	178 µM	64 µM
CC(=O)N[C@H]1[C@H]([C@H](O)[C@H](O)CO)OC(SCCOCCOCCOCCOCCOCCSC2(C(=O)O)C[C@H](N)[C@@H](NC(C)=O)[C@H]([C@H](O)[C@H](O)CO)O2)(C(=O)O)C[C@@H]1N (stereo not given in full)	45 µM	33 µM	100 µM	1 µM	216 µM	85 µM
CC(=O)N[C@H]1[C@H]([C@H](O)[C@H](O)CO)OC(SCCCCCCS)(C(=O)O)C[C@@H]1NC(=N)N (stereo not given in full)	0.8 µM	0.55 µM	10 µM	1 µM	1 µM	0.1 µM
CC(=O)N[C@H]1[C@H]([C@H](O)[C@H](O)CO)OC(SCCCCCCSC2(C(=O)O)C[C@H](NC(=N)N)[C@@H](NC(C)=O)[C@H]([C@H](O)[C@H](O)CO)O2)(C(=O)O)C[C@@H]1NC(=N)N (stereo not given in full)	0.26 µM	0.25 µM	1 µM	0.01 µM	4.2 µM	0.2 µM
CC(=O)N[C@H]1[C@H]([C@H](O)[C@H](O)CO)OC(SCCCCCCCCCCCCSC2(C(=O)O)C[C@H](NC(=N)N)[C@@H](NC(C)=O)[C@H]([C@H](O)[C@H](O)CO)O2)(C(=O)O)C[C@@H]1NC(=N)N (stereo not given in full)	0.8 µM	0.5 µM	1 µM	0.1 µM	12 µM	0.73 µM
CC(=O)N[C@H]1[C@H]([C@H](O)[C@H](O)CO)OC(SCCOCCOCCOCCSC2(C(=O)O)C[C@H](NC(=N)N)[C@@H](NC(C)=O)[C@H]([C@H](O)[C@H](O)CO)O2)(C(=O)O)C[C@@H]1NC(=N)N (stereo not given in full)	2.4 µM	1.78 µM	1 µM	0.1 µM	10 µM	2.5 µM
CC(=O)N[C@H]1[C@H]([C@H](O)[C@H](O)CO)OC(SCCOCCOCCOCCOCCSC2(C(=O)O)C[C@H](NC(=N)N)[C@@H](NC(C)=O)[C@H]([C@H](O)[C@H](O)CO)O2)(C(=O)O)C[C@@H]1NC(=N)N (stereo not given in full)	1.2 µM	1 µM	1 µM	0.01 µM	10 µM	1.1 µM
CCOC(=O)C1=C[C@@H](OC(CC)CC)[C@H](NC(C)=O)[C@@H](N)C1 [OSELTAMIVIR]	–	–	0.001 µM	0.001 µM	–	–
CC(=O)N[C@H]1[C@H]([C@H](O)[C@H](O)CO)OC(C(=O)O)=C[C@@H]1NC(=N)N [ZANAMIVIR]	–	–	0.01 µM	0.001 µM	–	–
